# Measurements collected from several papers.
# Protocols differ between the studies behind these lines.
# Target: Serine/threonine-protein kinase Nek4 (NEK4, Homo sapiens, UniProt P51957)
Compound,assay,conditions,quantity,value
CC1=C(C#N)[C@@H](c2ccc3[nH]nc(C)c3c2)C(C#N)=C(c2ccc(Cl)cc2)N1,"cell-free assay, competition with immobilised ligand",1 µM,remaining binding,90.1%
N#CCCc1ccc2c(c1)-c1[nH]c3ccc([N+](=O)[O-])cc3c1CC(=O)N2,cell-free assay,0.5 µM,remaining signal,104%
CCCCNc1ncc2c(-c3ccc(F)cc3)nn(C[C@H]3CC[C@H](N)CC3)c2n1,"target engagement in cells, inhibitor, chemoproteomics",20 mM,inhibition,-16.7%
O=C1NC(=O)c2cc(Nc3ccc(F)cc3)c(Nc3ccc(F)cc3)cc21,cell-free assay,0.5 µM,remaining signal,107%
C[C@@]1(Cc2ccc(C#N)cc2)C(=O)N(c2cc(Cl)cc(Cl)c2)c2ncc(C(=O)NC3(c4nc(C5CCC5)no4)CC3)n21,"cell-free assay, competition with immobilised ligand",1 µM,remaining binding,12%
CN1CC(Oc2cnc(C#N)cc2-c2ccn3nc(NC(=O)C4CC4)cc3c2)C1,"enzyme activity, inhibitor",1 µM,inhibition,2%
CC(C)(O)[C@H]1CC[C@H](Nc2ccc3ncc(-c4cccc(C(F)(F)F)c4)n3n2)CC1,"enzyme activity, inhibitor",1 µM,remaining activity,84.3%
CC(=O)N1CCC(c2ccc(C(=O)NC3=NCCN3)cc2C(F)(F)F)CC1,"cell-free assay, competition with immobilised ligand",1 µM,remaining binding,100%
CCCS(=O)(=O)Nc1ccc(F)c(C(=O)c2c[nH]c3ncc(-c4ccc(Cl)cc4)cc23)c1F,"enzyme activity, inhibitor",1 µM,inhibition,< 10%
COc1cc2ncnc(Nc3ccc(Oc4ccccc4)c(C)c3C)c2cc1OC,"enzyme activity, inhibitor",1 µM,inhibition,2%
O=C(Nc1cnc(Oc2ccc(F)cc2)nc1)N1CCc2ncccc2[C@@H]1c1ccc(F)cc1,"cell-free assay, competition with immobilised ligand",1 µM,remaining binding,79%
O=C(Nc1cnn(-c2csc(C(=O)NC3COC3)c2)c1)Nc1c(F)cccc1Cl,"enzyme activity, inhibitor",5 µM,remaining activity,90.8%
CCC(=O)N[C@@H]1CC[C@H](C(=O)N(C)c2ccc(-c3nc4ccccc4o3)cc2)C1,"cell-free assay, competition with immobilised ligand",1 µM,remaining binding,95%
CN(C)C1CCN(CC#Cc2nn(C3CCCC3)c3nc(NCc4ccccc4)ncc23)C1 (stereo not drawn),"enzyme activity, inhibitor, FRET",1 µM,inhibition,8%
CCCOc1ccc([C@H]2[C@H](C(=O)O)[C@@H](c3ccc4c(c3)OCO4)CN2CC(=O)Nc2c(CC)cccc2CC)cc1,"cell-free assay, competition with immobilised ligand",1 µM,remaining binding,71%
CC(C)(C)c1nc2c(s1)c1nc(N)ncc1c1ccc(NS(=O)(=O)c3c(F)cccc3F)c(F)c12,"enzyme activity, inhibitor, radiometric",1 µM,remaining activity,96%
c1ccc(CNc2nc(N3CCOc4ccccc43)nc3c2CCCC3)cc1,"target engagement in cells, inhibitor, chemoproteomics",20 mM,inhibition,-18.5%
CC/C(=N\NC(=O)NCc1cccc(O)c1)c1ccc(O)c(C)c1O,"enzyme activity, inhibitor",0.1 µM,inhibition,-1.9%
